Assay results: ChEMBL document CHEMBL3872211, “4, 5-Dihydrooxazole-pyrazoline hybrids: Synthesis and their evaluation as potential antimalarial agents” (Eur J Med Chem, 2016)
Converted amounts (≈) assume the structure as drawn. The source made the active and inactive calls. No cut-off for these calls is given here.

Legend:
[1] = tested on: Plasmodium falciparum; assay: Antimalarial activity against chloroquine-sensitive Plasmodium falciparum 3D7 infected in human red blood cells assessed as inhibition of schizont stage parasite growth measured after 24 hrs by giemsa staining based assay; type: functional, cell-based; settings: 3D7, 24 h
How it was run: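 Parasitized RBCs (2-3% parasitemia, 8% hematocrit) in RPMI 1640 with human AB+ serum were exposed to serial dilutions of test samples from 1 mg/ml stock. Incubation was 24 h at 37 °C under 90% N2/5% CO2/5% O2. Giemsa-stained smears were scored for schizonts (≥3 merozoites). IC50 was taken from dose-response curves by non-linear regression.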

[2] = tested on: Plasmodium falciparum; assay: Antimalarial activity against chloroquine-resistant Plasmodium falciparum RKL9 infected in human red blood cells assessed as inhibition of schizont stage parasite growth measured after 24 hrs by giemsa staining based assay; type: functional, cell-based; settings: RKL9, 24 h
How it was run: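 P. falciparum RKL9 parasitized RBCs at 2-3% parasitemia, 8% hematocrit in RPMI 1640 with human AB+ serum. Exposed to serial dilutions of test samples, 24 h at 37 °C under 90% N2/5% CO2/5% O2. Giemsa-stained smears; schizonts (≥3 merozoites) counted; IC50 by non-linear regression of dose-response curves.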

[3] = Selectivity index, ratio of IC50 for cytotoxicity against African green monkey vero cells to IC50 for antimalarial activity against chloroquine-sensitive Plasmodium falciparum 3D7 infected in human red blood cells; type: toxicity, cell-based; settings: read-out: Ratio IC50
How it was run: (§1)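 SI = CC50/IC50. CC50 from Vero cells exposed 72 h to compound dilutions, MTT read-out (modified Mosmann method). Antimalarial IC50 from 24 h, 37 °C P. falciparum (3D7 or RKL9) RBC culture, Giemsa schizont counts, non-linear regression.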

[4] = Resistance index, ratio of IC50 for chloroquine-resistant Plasmodium falciparum RKL9 infected in human RBC to IC50 for chloroquine-sensitive Plasmodium falciparum 3D7 infected in human red blood cells; type: functional
How it was run: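 Ratio of IC50 vs RKL9 to IC50 vs 3D7. Both from 24 h, 37 °C culture in RBCs (2-3% parasitemia, 8% hematocrit, RPMI 1640 plus human AB+ serum, 90% N2/5% CO2/5% O2), Giemsa smear schizont counts, non-linear regression.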

[5] = Selectivity index, ratio of IC50 for cytotoxicity against African green monkey vero cells to IC50 for antimalarial activity against chloroquine-resistant Plasmodium falciparum RKL9 infected in human red blood cells; type: toxicity, cell-based; settings: read-out: Ratio IC50; how it was run: as §1
[6] = tested on: Plasmodium berghei; assay: Antimalarial activity against Plasmodium berghei NK65 infected in Swiss albino mouse assessed as reduction in parasitemia at 25 mg/kg, po administered 4 hrs post infection for 4 days measured on day 4 post infection by giemsa staining based microscopic method; type: functional; parameters: scale not given: the % may be the effect or the level left
How it was run: (§2)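 Peters 4-day suppressive test: female Swiss albino mice (20-25 g), groups of five, infected ip with about 10-15% P. berghei NK65-parasitized erythrocytes from a donor mouse. Oral dosing began 4 h later and was given on days 0-3. Vehicle-only group served as negative control. On day 4, tail-vein smears were methanol-fixed, Giemsa-stained and read at 1000×. % suppression was calculated against the negative control.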

[7] = tested on: Rattus norvegicus; assay: Acute toxicity in Wistar rat assessed as inflammatory cells infiltration in periportal area of liver at <300 mg/kg, po measured after 14 days; type: organism-based; settings: in vivo, 336 h
[8] = tested on: Plasmodium berghei; assay: Antimalarial activity against Plasmodium berghei NK65 infected in Swiss albino mouse assessed as mean survival days at 50 mg/kg, po administered 4 hrs post infection for 4 days measured up to 30 days (Rvb= 7.2 days); type: functional
[9] = tested on: Plasmodium berghei; assay: Antimalarial activity against Plasmodium berghei NK65 infected in Swiss albino mouse assessed as mean survival days at 25 mg/kg, po administered 4 hrs post infection for 4 days measured up to 30 days (reference value: 7.2 days); type: functional
[10] = tested on: Plasmodium berghei; assay: Antimalarial activity against Plasmodium berghei NK65 infected in Swiss albino mouse assessed as reduction in parasitemia at 50 mg/kg, po administered 4 hrs post infection for 4 days measured on day 4 post infection by giemsa staining based microscopic method; type: functional; parameters: scale not given: the % may be the effect or the level left; how it was run: as §2
[11] = tested on: mu-oxodimeric heme; assay: Binding affinity to mu-oxodimeric heme (unknown origin) assessed as 1:1 stoichiometry for mu-oxodimeric heme-compound complex up to 100 uM at pH 5.8 by Job's plot analysis
How it was run: (§3)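 Hemin stock was 10 mM in 0.1 M NaOH, sonicated 30 min, then diluted in 20 mM phosphate buffer pH 5.8 to give µ-oxodimeric heme. Compound from 2 mM DMSO stock was titrated in (0-100 µM) and absorbance followed at 362 nm. Log K was obtained by titration, and stoichiometry by molar-fraction Job's plot.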

[12] = tested on: mu-oxodimeric heme; assay: Binding affinity to mu-oxodimeric heme (unknown origin) assessed as association constant at pH 5.8 by UV-titration method; how it was run: as §3
[13] = tested on: Heme; assay: Binding affinity to monomeric heme (unknown origin) assessed as association constant at pH 5.6 by UV-titration method
How it was run: (§4)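 Hemin stock was 1.2 mM in DMSO. It was diluted into aqueous DMSO (40%) buffered with HEPES pH 7.4 (0.02 M), or with MES for the pH 5.6 run. The titrant (2 mM stock in DMSO) was added stepwise at 0-100 µM final, and the Soret band was read at 402 nm. Association constant (log K) was derived by titration.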

[14] = tested on: Heme; assay: Binding affinity to monomeric heme (unknown origin) assessed as association constant at pH 7.4 by UV-titration method; how it was run: as §4
[15] = tested on: Heme; assay: Binding affinity to monomeric heme assessed as 1:1 stoichiometry for heme-compound complex up to 100 uM at pH 5.6 by Job's plot analysis
How it was run: (§5)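 Monomeric hemin was prepared in 40% DMSO with 0.02 M HEPES (pH 7.4) or 0.02 M MES (pH 5.6). Absorbance was monitored at 402 nm. Complex stoichiometry was determined by a molar-fraction Job's plot.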

[16] = tested on: Heme; assay: Binding affinity to monomeric heme assessed as 1:1 stoichiometry for heme-compound complex up to 100 uM at pH 7.4 by Job's plot analysis; how it was run: as §5
[17] = tested on: Plasmodium berghei; assay: Antimalarial activity against Plasmodium berghei NK65 infected in Swiss albino mouse assessed as mean survival days at 5 mg/kg, po administered 4 hrs post infection for 4 days measured up to 30 days (reference value: 7.2 days); type: functional
[18] = tested on: Plasmodium berghei; assay: Antimalarial activity against Plasmodium berghei NK65 infected in Swiss albino mouse assessed as reduction in parasitemia at 5 mg/kg, po administered 4 hrs post infection for 4 days measured on day 4 post infection by giemsa staining based microscopic method; type: functional; parameters: scale not given: the % may be the effect or the level left; how it was run: as §2

O=C(/C=C/c1ccccc1)c1ccc(OCC2=NCCO2)cc1
IC50 [1]: 1.77 µg/mL (≈ 5.77 µM)

NS(=O)(=O)c1ccc(N2N=C(c3ccc(OCC4=NCCO4)cc3)CC2c2cccc([N+](=O)[O-])c2)cc1 (configuration not stated)
IC50 [1]: 1.02 µg/mL (≈ 1.96 µM)

COc1ccc(C2CC(c3ccc(OCC4=NCCO4)cc3)=NN2c2ccccc2)cc1 (configuration not stated)
IC50 [1]: 0.545 µg/mL (≈ 1.27 µM) | IC50 [2]: 1.57 µg/mL (≈ 3.67 µM) | selectivity ratio [3]: 30.4 | Ratio IC50 [4]: 2.88 | selectivity ratio [5]: 10.5

Clc1ccc(C2CC(c3ccc(OCC4=NCCO4)cc3)=NN2c2ccccc2)cc1 (configuration not stated)
IC50 [1]: 0.477 µg/mL (≈ 1.1 µM) | IC50 [2]: 1.57 µg/mL (≈ 3.64 µM) | selectivity ratio [3]: 23.3 | Ratio IC50 [4]: 3.29 | selectivity ratio [5]: 7.1

COc1ccc(C2CC(c3ccc(OCC4=NCCO4)cc3)=NN2c2ccc(S(N)(=O)=O)cc2)cc1 (configuration not stated)
Activity [6]: 63.89% | Activity [7]: Non-Toxic | IC50 [1]: 0.322 µg/mL (≈ 0.636 µM) | IC50 [2]: 0.737 µg/mL (≈ 1.45 µM) | selectivity ratio [3]: 12.5 | Ratio IC50 [4]: 2.29 | MSD [8]: 15.6 days | MSD [9]: 11.4 days | Activity [10]: 79.33% | Activity [11]: Active | log K [12]: 4.34 | log K [13]: 4.98 | log K [14]: 5.87 | selectivity ratio [5]: 5.5 | Activity [15]: Active | Activity [16]: Active

CCN(CC)CCCC(C)Nc1ccnc2cc(Cl)ccc12 (configuration not stated) [CHLOROQUINE]
MSD [17]: 30 days | Activity [18]: 97.1%

c1ccc2c(C3CC(c4ccc(OCC5=NCCO5)cc4)=NN3)c[nH]c2c1 (configuration not stated)
IC50 [1]: 0.657 µg/mL (≈ 1.82 µM)

COc1ccc(C2CC(c3ccc(OCC4=NCCO4)cc3)=NN2)cc1 (configuration not stated)
IC50 [1]: 1.03 µg/mL (≈ 2.94 µM)

O=C(/C=C/c1ccc([N+](=O)[O-])cc1)c1ccc(OCC2=NCCO2)cc1
IC50 [1]: 0.723 µg/mL (≈ 2.05 µM)

O=C(/C=C/c1c[nH]c2ccccc12)c1ccc(OCC2=NCCO2)cc1
IC50 [1]: 0.936 µg/mL (≈ 2.7 µM)

O=C(/C=C/c1cccc([N+](=O)[O-])c1)c1ccc(OCC2=NCCO2)cc1
IC50 [1]: 1.57 µg/mL (≈ 4.46 µM)

O=C(/C=C/c1ccc(F)cc1)c1ccc(OCC2=NCCO2)cc1
IC50 [1]: 0.813 µg/mL (≈ 2.5 µM)

NS(=O)(=O)c1ccc(N2N=C(c3ccc(OCC4=NCCO4)cc3)CC2c2cccc(Cl)c2)cc1 (configuration not stated)
IC50 [1]: 0.552 µg/mL (≈ 1.08 µM) | IC50 [2]: 2.15 µg/mL (≈ 4.22 µM) | selectivity ratio [3]: 34.2 | Ratio IC50 [4]: 3.9 | selectivity ratio [5]: 8.7

NS(=O)(=O)c1ccc(N2N=C(c3ccc(OCC4=NCCO4)cc3)CC2c2ccc(F)cc2)cc1 (configuration not stated)
IC50 [1]: 0.419 µg/mL (≈ 0.847 µM) | IC50 [2]: 1.77 µg/mL (≈ 3.59 µM) | selectivity ratio [3]: 19.8 | Ratio IC50 [4]: 4.23 | selectivity ratio [5]: 4.6

CC(=O)N1N=C(c2ccc(OCC3=NCCO3)cc2)CC1c1ccc(Cl)cc1 (configuration not stated)
IC50 [1]: 0.513 µg/mL (≈ 1.29 µM) | IC50 [2]: 1.57 µg/mL (≈ 3.95 µM) | selectivity ratio [3]: 29.5 | Ratio IC50 [4]: 3.06 | selectivity ratio [5]: 9.6

O=C(/C=C/c1ccc(Cl)cc1)c1ccc(OCC2=NCCO2)cc1
IC50 [1]: 0.557 µg/mL (≈ 1.63 µM) | IC50 [2]: 1.82 µg/mL (≈ 5.33 µM) | selectivity ratio [3]: 25.5 | Ratio IC50 [4]: 3.27 | selectivity ratio [5]: 7.8

O=C(/C=C/c1ccc2c(c1)OCCO2)c1ccc(OCC2=NCCO2)cc1
IC50 [1]: 4.23 µg/mL (≈ 11.6 µM)

CC(=O)c1ccc(OCC2=NCCO2)cc1
IC50 [1]: 0.737 µg/mL (≈ 3.36 µM)

Cc1ccc(C2CC(c3ccc(OCC4=NCCO4)cc3)=NN2c2ccccc2)cc1 (configuration not stated)
IC50 [1]: 1.01 µg/mL (≈ 2.45 µM)

Cc1ccc(/C=C/C(=O)c2ccc(OCC3=NCCO3)cc2)cc1
IC50 [1]: 2.68 µg/mL (≈ 8.34 µM)

COc1cccc(/C=C/C(=O)c2ccc(OCC3=NCCO3)cc2)c1
IC50 [1]: 1.82 µg/mL (≈ 5.4 µM)

NS(=O)(=O)c1ccc(N2N=C(c3ccc(OCC4=NCCO4)cc3)CC2c2ccc([N+](=O)[O-])cc2)cc1 (configuration not stated)
IC50 [1]: 0.627 µg/mL (≈ 1.2 µM)

c1ccc(N2N=C(c3ccc(OCC4=NCCO4)cc3)CC2c2c[nH]c3ccccc23)cc1 (configuration not stated)
IC50 [1]: 0.459 µg/mL (≈ 1.05 µM) | IC50 [2]: 4.23 µg/mL (≈ 9.7 µM) | selectivity ratio [3]: 21.3 | Ratio IC50 [4]: 9.22 | selectivity ratio [5]: 2.3

O=C(/C=C/c1cccc(Cl)c1)c1ccc(OCC2=NCCO2)cc1
IC50 [1]: 0.577 µg/mL (≈ 1.69 µM)

NS(=O)(=O)c1ccc(N2N=C(c3ccc(OCC4=NCCO4)cc3)CC2c2ccc3c(c2)OCCO3)cc1 (configuration not stated)
IC50 [1]: 2.15 µg/mL (≈ 4.03 µM)

COc1ccc(/C=C/C(=O)c2ccc(OCC3=NCCO3)cc2)cc1
IC50 [1]: 1.57 µg/mL (≈ 4.66 µM)

O=C(/C=C/c1cccc(O)c1)c1ccc(OCC2=NCCO2)cc1
IC50 [1]: 0.515 µg/mL (≈ 1.59 µM) | IC50 [2]: 1.57 µg/mL (≈ 4.86 µM) | selectivity ratio [3]: 23.6 | Ratio IC50 [4]: 3.05 | selectivity ratio [5]: 7.7

NS(=O)(=O)c1ccc(N2N=C(c3ccc(OCC4=NCCO4)cc3)CC2c2ccc(Cl)cc2)cc1 (configuration not stated)
IC50 [1]: 0.471 µg/mL (≈ 0.922 µM) | IC50 [2]: 1.82 µg/mL (≈ 3.57 µM) | selectivity ratio [3]: 22.2 | Ratio IC50 [4]: 3.87 | selectivity ratio [5]: 5.7

Fc1ccc(C2CC(c3ccc(OCC4=NCCO4)cc3)=NN2c2ccccc2)cc1 (configuration not stated)
IC50 [1]: 0.645 µg/mL (≈ 1.55 µM)

O=C(/C=C/c1ccc(O)cc1)c1ccc(OCC2=NCCO2)cc1
IC50 [1]: 2.44 µg/mL (≈ 7.54 µM)

COc1cccc(C2CC(c3ccc(OCC4=NCCO4)cc3)=NN2c2ccc(S(N)(=O)=O)cc2)c1 (configuration not stated)
IC50 [1]: 0.413 µg/mL (≈ 0.815 µM) | IC50 [2]: 0.936 µg/mL (≈ 1.85 µM) | selectivity ratio [3]: 18.4 | Ratio IC50 [4]: 2.27 | selectivity ratio [5]: 8.1
